Bioassay records: PubChem, several laboratories
Most compounds without a hit are left out; they make up all but 3% or so of the library.
DNA FID counter: compounds displacing fluorescent DNA intercalator, primary screen, artefact control for HCV NS3 helicase inhibitor project, biochemical, FID fluorescence; AID 1845, 2009; inhibition, % at 7.9 µM; DNA fluorescent intercalator displacement; 290,000 tested, 0.17% active; in the data active means inhibition above about 37%;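 further: 0% = vehicle and 100% = reference compound; higher means more ethidium bromide displaced from hairpin DNA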
TMEM16A inh: TMEM16A chloride channel inhibitors, primary screen, cell-based, HTS. AID 588511, 2011. 310,000 tested, 1.2% active. Anoctamin-1 (Mus musculus), Q8BHY3. normalized B-score (activity score, 25-100; higher = stronger inhibition) at 10 µM. HEK293 TMEM16A/YFP iodide influx fluorescence, ionomycin;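 active means ratio plate-corrected score three or more library SD toward inhibition, starting fluorescence score within five deviations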;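 further: score derived from kinetic fluorescence span divided by baseline fluorescence per well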
Kir21 block: inhibitors of mouse Kir2.1 inward-rectifier potassium channel. AID 1672, 2009. B-score at 10 µM. Inward rectifier potassium channel 2 (Mus musculus), P35561. HEK293-Kir2.1, FluxOR thallium flux fluorescence; hits give low values. 310,000 tested, 0.85% active;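 active means fluorescence ratio B-score at or below minus 3 SD of library scores, with starting-brightness B-score within 2 SD, cut at about -4.2 in these data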;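 further: channel flux triggered by added potassium and thallium sulfate stimulus; B-score of peak minus minimum fluorescence over baseline after thallium stimulus; more negative B-score means stronger Kir2.1 block with less thallium influx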
SR-BI DiI inh: inhibitors of SR-BI mediated HDL lipid uptake, primary screen, ldlA[mSR-BI] cells, fluorescence, single point; Scavenger receptor class B member 1 (Mus musculus), Q61009; ldlA[mSR-BI] CHO cells, DiI-HDL uptake fluorescence, 3 h; inhibition, % at 12.5 µM; 320,000 tested, 0.96% active; AID 488896, 2010;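 active means mean replicate inhibition of at least 70% and a set share of replicates each scoring 70 or more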;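 further: 0% = median of neutral control wells and 100% = median of positive control wells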
SR-BI uptake up: activators of SR-BI mediated DiI-HDL uptake, primary screen, ldlA[mSR-BI] CHO cells, DiI fluorescence | 320,000 tested, 0.096% active | 3 h; 100 = double the neutral-control signal | activation, % at 12.5 µM | AID 504775, 2011;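 active means mean replicate activation of at least 60% and every replicate at or above 60%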;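 further: 0% = median plate neutral-control signal and 100% = twice that signal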
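material = CHO ldlA[mSR-BI] cells | medium = Ham's F12 with 0.5% BSA, HEPES 25 mM, pH 7.4 | reagent = fluorescent DiI-HDL, 10 µg/mL final | compound dosing = single-point compound dose | incubation = 3 h, 37 °C | measured by = bottom-read fluorescence, 550/595 nm | measure = HDL uptake via cellular fluorescence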
TMEM16A act: TMEM16A chloride channel activators or potentiators, primary screen, cell-based, HTS; HEK293 TMEM16A/YFP-H148Q/I152L, iodide quench fluorescence; hits give low values; B-score at 10 µM; 340,000 tested, 0.3% active;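 active means fluorescence-ratio B-score plate-corrected deviation score at least 3 library SD below zero, with starting fluorescence score within 5 deviations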;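 further: channel opened by trigger with iodide after compound preincubation; score built on the fluorescence ratio of max minus min over baseline; more negative score means more quench and so TMEM16A activation or potentiation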
TMEM16A reconf: TMEM16A chloride channel inhibitors, confirmation, cell-based, re-confirmation; HEK293 TMEM16A/YFP-H148Q, iodide quench fluorescence; ionomycin added to raise cell calcium; inhibition, % at 10 µM; 2,300 tested, 39% active; AID 652189, 2013; shares compounds with TMEM16A inh;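 active means mean duplicate percent inhibition, scaled so buffer wells are 0 and the reference blocker 100, over three buffer SD above buffer mean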
HEK293 Ca mobil: calcium mobilization in TMEM16A/YFP HEK293 cells, confirmation, counter-screen for TMEM16A inhibitor project. Fluo4 calcium mobilization. calcium response (% of ionomycin), % at 10 µM. 2,300 tested, 2% active. AID 652231, 2013. shares compounds with TMEM16A inh;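 active means duplicate-averaged calcium signal over 20% of the ionomycin maximum, relative to buffer baseline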;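 further: each well's signal is peak minus trough fluorescence divided by its pre-addition baseline; 0% = buffer wells and 100% = ionomycin wells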
YFP-HEK293 quench: iodide YFP quench changes in parental YFP-HEK293, counter-screen for TMEM16A inhibitor project, cell-based; ionomycin; shares compounds with TMEM16A inh; YFP ratio F(max-min)/F0 at 10 µM; AID 652233, 2013; 2,300 tested, under 10 active;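 active means yellow fluorescent protein signal ratio exceeding the buffer control mean by over 5 SD of those controls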;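 further: ratio is mean of duplicate wells from kinetic YFP trace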
ClC-1 inh: ClC-1 chloride channel inhibition, selectivity assay for TMEM16A inhibitor project, cell-based, voltage-dependent ClC-1; ratio percent, % at 10 µM; shares compounds with TMEM16A inh; CHO ClC-1-YFP, iodide influx fluorescence quench; iodide control reads 0, buffer control 100; AID 652236, 2013; 2,300 tested, under 10 active;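 active means duplicate-mean ratio percent above the mean of iodide-only control wells, which defines zero, plus 5 of their SD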;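 further: higher percent means stronger block of ClC-1 iodide influx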
Target sequence (P35524 whole entry, looked up): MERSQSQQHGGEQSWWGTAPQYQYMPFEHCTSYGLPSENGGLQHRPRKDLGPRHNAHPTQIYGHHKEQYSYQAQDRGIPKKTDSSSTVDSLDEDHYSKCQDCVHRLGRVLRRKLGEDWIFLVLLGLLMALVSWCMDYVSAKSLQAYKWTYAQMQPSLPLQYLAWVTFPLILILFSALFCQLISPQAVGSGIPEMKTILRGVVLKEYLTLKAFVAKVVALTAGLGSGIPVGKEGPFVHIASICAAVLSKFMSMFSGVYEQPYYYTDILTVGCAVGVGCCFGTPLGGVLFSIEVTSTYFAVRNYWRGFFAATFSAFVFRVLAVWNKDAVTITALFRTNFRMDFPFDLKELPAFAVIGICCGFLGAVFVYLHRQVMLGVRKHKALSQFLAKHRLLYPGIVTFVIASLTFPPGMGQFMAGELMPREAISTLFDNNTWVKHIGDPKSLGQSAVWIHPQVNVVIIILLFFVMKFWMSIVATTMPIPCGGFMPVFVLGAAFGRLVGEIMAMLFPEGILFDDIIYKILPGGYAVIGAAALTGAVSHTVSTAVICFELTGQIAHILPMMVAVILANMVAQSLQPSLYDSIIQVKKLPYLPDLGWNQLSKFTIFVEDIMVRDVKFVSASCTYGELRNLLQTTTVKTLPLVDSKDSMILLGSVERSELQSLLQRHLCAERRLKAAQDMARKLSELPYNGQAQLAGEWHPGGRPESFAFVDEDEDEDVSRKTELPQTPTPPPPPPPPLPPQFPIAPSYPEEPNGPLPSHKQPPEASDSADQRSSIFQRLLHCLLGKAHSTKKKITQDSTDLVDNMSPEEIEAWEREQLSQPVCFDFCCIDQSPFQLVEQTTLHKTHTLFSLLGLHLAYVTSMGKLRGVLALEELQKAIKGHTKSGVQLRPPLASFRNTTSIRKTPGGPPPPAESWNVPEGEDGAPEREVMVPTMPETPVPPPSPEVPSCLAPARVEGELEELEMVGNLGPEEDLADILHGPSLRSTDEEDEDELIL
The depositor's hits bear a star; i = inactive; · = no result given.

SMILES	DNA FID counter	TMEM16A inh	Kir21 block	SR-BI DiI inh	SR-BI uptake up	TMEM16A act	TMEM16A reconf	HEK293 Ca mobil	YFP-HEK293 quench	ClC-1 inh
COc1ccc2nc(-c3ccccc3)cc(C(=O)OCC(=O)NC3CC3)c2c1	·	·	·	25.0	-25.0	i	·	·	·	·
CCc1ccccc1NNC(=O)c1snnc1C	-1.0	i	0.34	7.0	-7.0	i	·	·	·	·
Cc1ccc(C(=O)NCCCNC(=O)COc2ccc(Cl)cc2)cn1	-13.9	i	1.03	-18.1	18.1	i	·	·	·	·
Cc1ccc(S(=O)(=O)N2CCN(C(=O)CCC(=O)NCc3cccc(C(F)(F)F)c3)CC2)cc1	·	25*	-0.17	-30.5	30.5	i	i	i	-1.19	-19.5
Cc1onc(-c2c(Cl)cccc2Cl)c1C(=O)NCCc1ccncc1	-8.1	i	0.41	6.2	-6.2	i	·	·	·	·
O=C(COC(=O)C1CC1)NCCc1ccccc1	·	·	·	-0.1	0.1	i	·	·	·	·
COc1ccc(OC)c(NC(=O)c2cc3ccccc3cc2OC)c1	-28.3	i	1.54	57.0	-57.0	i	·	·	·	·
COc1ccc(OCCSc2nnc(C)n2-c2ccccc2)cc1	-24.9	100*	-1.18	18.8	-18.8	i	i	i	-0.938	-5.0
O=C(Nn1c(C2CCCCC2)nc2ccccc2c1=O)c1ccc(Cl)c([N+](=O)[O-])c1	0.3	25*	-0.7	6.1	-6.1	i	22.0%*	i	-1.13	-9.0
Cc1csc(C(C#N)C(=O)c2cc3ccccc3o2)n1 (stereo unspecified)	1.1	25*	0.47	21.8	-21.8	i	29.5%*	i	-1.06	-25.5
O=C1CCN(C(=O)CSc2ccc(Cl)cc2)N1	9.2	i	0.32	62.5	-62.5	i	·	·	·	·
CCC(=O)N(CCC(c1ccco1)c1ccccc1OC)Cc1cccs1 (stereo unspecified)	-29.6	100*	-2.93	-4.4	4.4	i	i	i	-1.07	-18.0
COc1ccc(OCCNC2CCCC2)cc1	0.8	i	1.12	-15.3	15.3	i	·	·	·	·
CCc1nn(C(C)C(=O)NCCN2CCN(c3cccc(C)c3C)CC2)c(=O)c2cc3occc3n12 (stereo unspecified)	3.8	i	-0.76	80.2*	-80.2	i	i	i	-1	1.5
O=C(Nc1cccc(S(=O)(=O)N2CCCCC2)c1)c1ccccc1NS(=O)(=O)c1ccc(F)cc1	-7.0	100*	0.04	2.8	-2.8	i	39.5%*	i	-1	-11.5
O=C(Nc1ccc(Oc2cccnc2)nc1)c1ccc(C(F)(F)F)cc1	-16.5	25*	0.88	-4.7	4.7	i	i	i	-0.974	-7.5
CCNS(=O)(=O)c1ccc(CCC(=O)N2CCN(c3ccccc3F)CC2)cc1	-27.8	i	-1.1	12.0	-12.0	i	·	·	·	·
Cc1oc2c(c(C)cc3oc(=O)c(CC(=O)NCCCN4CCCC4=O)c(C)c32)c1C	-32.6	i	0.01	16.4	-16.4	i	·	·	·	·
Nc1ccn(Cc2ccccc2)n1	-3.1	i	-1.46	-12.5	12.5	i	·	·	·	·
Cn1c(SCC(=O)N2CCN(c3ccccc3)CC2)nnc1-c1c[nH]c2ccccc12	-28.3	100*	1.71	7.4	-7.4	i	21.0%*	i	-0.872	-7.5
Cc1ccc(NC(=O)CSc2nc3ncc(Cl)cc3[nH]2)c(C)c1	-11.9	i	1.52	-0.6	0.6	i	·	·	·	·
COc1ccc2cc(S(=O)(=O)N3CCCC(C)C3)ccc2c1 (stereo unspecified)	-22.4	i	1.79	7.7	-7.7	i	·	·	·	·
Cc1nc2cc(-c3ccsc3-n3c(C)ccc3C)[nH]n2c(=O)c1Cl	-12.7	100*	1.9	8.4	-8.4	i	20.5%*	i	-0.905	-14.0
O=C(C1CCCCC1)N1CCN(c2ccnc3cc(Cl)ccc23)CC1	-18.8	25*	0.48	11.9	-11.9	i	18.0%*	i	-1.02	-14.0
CC1(C)C[C@@H]2C[C@@](C)(CN2C(=O)c2cc(COc3cccc(C(F)(F)F)c3)on2)C1	-35.4	25*	-0.01	39.2	-39.2	i	i	i	-1.15	-13.5
SMILES	DNA FID counter	TMEM16A inh	Kir21 block	SR-BI DiI inh	SR-BI uptake up	TMEM16A act	TMEM16A reconf	HEK293 Ca mobil	YFP-HEK293 quench	ClC-1 inh
Cc1ccc(S(=O)(=O)c2c(C)nn(C(C)(C)C)c2OC(=O)C(C)(C)C)cc1	-32.8	100*	0	6.6	-6.6	i	i	i	-0.988	-17.5
CC(=O)OC1CC(C)N(C(=O)c2ccccc2)c2ccc(C)cc21 (stereo unspecified)	-23.4	100*	0.19	-29.5	29.5	i	i	i	-1.06	-5.0
CCC(C(=O)OCC(=O)c1c(N)n(CC(C)C)c(=O)n(C)c1=O)c1ccccc1 (stereo unspecified)	·	i	-1.86	10.9	-10.9	i	·	·	·	·
Cn1c(CN2CCCCC2)nc2cc(NC(=O)c3ccc(Cl)cc3)ccc21	5.2	100*	-1.26	13.5	-13.5	i	23.0%*	i	-1.15	-3.0
CCN(CC)S(=O)(=O)c1cc(C(=O)Nc2ccncc2)ccc1Cl	3.5	100*	-0.17	27.2	-27.2	i	i	i	-1.09	-12.5
CCOC(=O)c1c(NC(=O)CSc2nnc(Cc3ccccc3)o2)sc(C)c1C	-11.7	100*	-1.74	6.2	-6.2	i	i	i	-1.2	-0.5
CCCOC(=O)c1c(-c2ccccc2)nc(CC)c(C(=O)SCC)c1CCC	·	i	·	21.1	-21.1	i	·	·	·	·
